Assay type in all cases: functional
A short description of assay [1]: Antiosteoporotic activity in mouse parietal bone assessed as inhibition of parathyroid hormone induced bone resorption by measuring 45Ca release by scintillation counting. Also on record: scale not given: the % may be the effect or the level left. A digest of the protocol:
(§1)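 Mice aged 2 days received 45CaCl2 (2 μCi) subcutaneously; parietal bones were taken 2 days later and cultured on grids at the gas-liquid interface. Medium was Ham's F-12 with NaHCO3, 1.0 mM CaCl2 and 5% heat-inactivated horse serum, at 37 °C under 5% CO2. After 24 h preculture, bones were exposed to PTH (2×10^-9 M final) plus sample for 6 days, medium changed at day 3. Four bones per group.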

Assay [2] in a line: Antiosteoporotic activity in mouse parietal bone assessed as inhibition of parathyroid hormone induced bone resorption by measuring 45Ca release at 200 uM by scintillation counting. Set-up: scale not given: the % may be the effect or the level left. In short, it runs like this: as §1
Assay [3] in a line: Antiosteoporotic activity in mouse parietal bone assessed as inhibition of parathyroid hormone induced bone resorption at 200 uM. A digest of the protocol:
as §1

Assay [4] is described as follows: Antiosteoporotic activity in mouse parietal bone assessed as inhibition of parathyroid hormone induced bone resorption by measuring 45Ca release at 20 uM by scintillation counting. Also on record: scale not given: the % may be the effect or the level left. In short, it runs like this: as §1

The values that follow come from ChEMBL document CHEMBL1159388, “Steroidal glycosides from the rhizomes of Dioscorea spongiosa” (2003).

The structures appear in SMILES notation. Where a SMILES comes first, the peptide text is derived from it. Bridges are numbered along the chain shown (N, C = ends). [ ]: non-standard residue; d: D form. Asu = N[C@@H](CCCCCC(=O)O)C(=O)O

`CC(C)C[C@H](NC(=O)[C@H](CCCCN)NC(=O)CNC(=O)[C@H](CC(C)C)NC(=O)[C@@H](NC(=O)[C@@H]1CCCCCC(=O)N[C@@H](CO)C(=O)N[C@@H](CC(N)=O)C(=O)N[C@@H](CC(C)C)C(=O)N[C@@H](CO)C(=O)N[C@@H]([C@@H](C)O)C(=O)N1)C(C)C)C(=O)N[C@@H](CO)C(=O)N[C@@H](CCC(N)=O)C(=O)N[C@@H](CCC(=O)O)C(=O)N[C@@H](CC(C)C)C(=O)N[C@@H](Cc1cnc[nH]1)C(=O)N[C@@H](CCCCN)C(=O)N[C@@H](CC(C)C)C(=O)N[C@@H](CCC(N)=O)C(=O)N[C@H](C(=O)N[C@@H](Cc1ccc(O)cc1)C(=O)N1CCC[C@H]1C(=O)N[C@@H](CCCNC(=N)N)C(=O)N[C@H](C(=O)N[C@@H](CC(=O)O)C(=O)N[C@H](C(=O)NCC(=O)N[C@@H](C)C(=O)NCC(=O)N[C@H](C(=O)N1CCC[C@H]1C(N)=O)[C@@H](C)O)C(C)C)[C@@H](C)O)[C@@H](C)O` [ELCITONIN] (SNLST[Asu]VLGKLSQELHKLQTYPRTDVGAGTP-NH2; lactam N-6): the Activity in assay [1] came out at 18.4%.

On to `CC(C)CC[C@H](O)[C@@H](C)[C@H]1[C@@H](O[C@@H]2O[C@H](CO)[C@@H](O)[C@H](O)[C@H]2O)C[C@H]2[C@@H]3CC=C4C[C@@H](O[C@@H]5O[C@H](CO)[C@@H](O[C@@H]6O[C@@H](C)[C@H](O)[C@@H](O)[C@H]6O)[C@H](O)[C@H]5O[C@@H]5O[C@@H](C)[C@H](O)[C@@H](O)[C@H]5O)CC[C@]4(C)[C@H]3CC[C@]12C` [SPONGIOSIDES A], for which the Activity in assay [2] came to 17.1%; in assay [4], 30.9%. Further, the “inhibition (INH)” value in assay [3] is 63.6%.

`CC(=O)[C@H]1[C@@H](OC(=O)CCC(C)CO[C@@H]2O[C@H](CO)[C@@H](O)[C@H](O)[C@H]2O)C[C@H]2[C@@H]3CC=C4C[C@@H](O[C@@H]5O[C@H](CO)[C@@H](O[C@@H]6O[C@@H](C)[C@H](O)[C@@H](O)[C@H]6O)[C@H](O)[C@H]5O[C@@H]5O[C@@H](C)[C@H](O)[C@@H](O)[C@H]5O)CC[C@]4(C)[C@H]3CC[C@@]21C` (stereo partly drawn) [HYPOGLAUCIN G]: the Activity in assay [2] is given as 19.2%; in assay [4], 22.8%. For the same compound, the “inhibition (INH)” value in assay [3] is on record as 66.7%.

`C=C[C@@H](CCCCC)O[C@H]1O[C@H](CO[C@@H]2OC[C@H](O)[C@H](O)[C@H]2O)[C@@H](O)[C@H](O)[C@H]1O`: the Activity is recorded as 20.7% in assay [2] and 23.8% in assay [4]. For the same compound, in assay [3], the “inhibition (INH)” value was 61.6%.

Take `CO[C@]1(CC[C@@H](C)CO[C@@H]2O[C@H](CO)[C@@H](O)[C@H](O)[C@H]2O)O[C@H]2C[C@H]3[C@@H]4CC=C5C[C@@H](O[C@@H]6O[C@H](CO)[C@@H](O[C@@H]7O[C@@H](C)[C@H](O)[C@@H](O)[C@H]7O)[C@H](O)[C@H]6O[C@@H]6O[C@@H](C)[C@H](O)[C@@H](O)[C@H]6O)CC[C@]5(C)[C@H]4CC[C@]3(C)[C@H]2[C@@H]1C` [METHYLPROTODIOSCIN]: the Activity in assay [2] is 17.4%; in assay [4], 24.9%. In addition, in assay [3], the “inhibition (INH)” value is recorded as 89.9%.
